The results in this text go back to ChEMBL document CHEMBL4834479, “Discovery of the first chemical tools to regulate MKK3-mediated MYC activation in cancer” (Bioorg Med Chem, 2021).

Structures are written as SMILES. Activity calls are given as the source filed them. The calls are words filed in the database; no cut-off is given here.

The target of test [1] is T1, MAP2K3/Myc proto-oncogene protein (Homo sapiens) (UniProt P46734+P01106). Nature of the test: Disruption of MKK3/MYC protein-protein interaction in human HCT-116 cells assessed as decrease in MYC level at 0.5 to 10 uM measured by western blot assay. Format: cell-based. Conditions: dose 0.5-10 µM.
Test [2] addresses T1, MAP2K3/Myc proto-oncogene protein (Homo sapiens). Nature of the test: Disruption of MKK3/MYC protein-protein interaction in human HCT-116 cells assessed as decrease in CDK4 level at 0.5 to 10 uM measured by western blot assay. Format: cell-based. As to conditions: dose 0.5-10 µM.
The target is the same in test [3]. Nature of the test: Disruption of MKK3/MYC protein-protein interaction in human HCT-116 cells assessed as decrease in PDL1 level at 0.5 to 10 uM measured by western blot assay. As to conditions: dose 0.5-10 µM. Format: cell-based.
Test [4] has the same target. The test is described as follows: Disruption of MKK3/MYC protein-protein interaction in human HCT-116 cells transfected with VF-tagged MKK3 assessed as inhibition of MYC transcriptional activity at 0.5 to 2 uM measured after 12 hrs by […] reporter assay. It counts as cell-based. As to conditions: dose 0.5-2 µM. The gist of the method: (§1)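 Cells were transfected with Venus-Flag-MKK3 or Venus-Flag vector plus a firefly luciferase reporter carrying three MYC E-box sites (or a mutant E-box control) and a Renilla normalization vector. Compound in DMSO (0.5–5 µM, 0.1% DMSO final) was added 36 h post-transfection and cells were incubated 12 h more. Dual-luciferase read-out: firefly/Renilla ratio, then wild-type over mutant E-box fold.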

Test [5] has the same target. The test is described as follows: Disruption of interaction between human recombinant GST-tagged MKK3/VF-tagged MYC expressed in HEK293T cells up to 100 uM measured after 2 hrs by TR-FRET assay. Format: cell-based. As to conditions: dose microM <=100, time 2.0 hrs.
Test [6] addresses DNA (cytosine-5)-methyltransferase 1 (Homo sapiens, UniProt P26358). Nature of the test: Inhibition of DNMT (unknown origin) by densitometric analysis.
The target in test [7] is T2, MAP2K3/Myc proto-oncogene protein (Homo sapiens, UniProt P01106+P46734). The test is described as follows: Disruption of interaction between human recombinant GST-tagged MKK3/VF-tagged MYC expressed in HEK293T cells measured after 2 hrs by TR-FRET assay. It counts as cell-based.
For test [8], the target named is T2, MAP2K3/Myc proto-oncogene protein. The test is described as follows: Disruption of interaction between human recombinant GST-tagged MKK3 (1 to 210 residues)/VF-tagged MYC expressed in HEK293T cells measured after 2 hrs by TR-FRET assay. It counts as cell-based.
For test [9], the system named is HEK293T. The test is described as follows: Disruption of interaction between human recombinant GST-tagged MKK3/VF-tagged p38 expressed in HEK293T cells at 50 uM incubated for 30 mins by GST pull-down assay. Format: cell-based. The gist of the method: (§2)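 GST- and Venus-Flag-tagged human proteins were co-expressed in HEK293T cells for 48 h and lysed in 1% NP-40 buffer (HEPES pH 7.5) at 4 °C. Cleared lysates were pre-incubated 30 min with 50 µM compound or DMSO, then 75 min with glutathione sepharose. Beads were washed three times, eluted in SDS loading buffer, and analysed by Western blot.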

Test [10] deals with T1, MAP2K3/Myc proto-oncogene protein (Homo sapiens). Nature of the test: Disruption of MKK3/MYC protein-protein interaction in human MDA-MB-468 cells assessed as decrease in MYC level at 1 to 20 uM measured by western blot assay. It counts as cell-based. Conditions: dose 1-20 µM.
Test [11] has the same target. Nature of the test: Disruption of MKK3/MYC protein-protein interaction in human MDA-MB-468 cells transfected with VF-tagged MKK3 assessed as inhibition of MYC transcriptional activity measured after 12 hrs by […] reporter assay. Conditions: dose 0.5-5 µM. Format: cell-based. The gist of the method:
as §1

The test system of test [12] is HCT-116. The test is described as follows: Cytotoxicity against human HCT-116 cells assessed as reduction in cell viability measured after 72 hrs by Alamar blue assay. It counts as functional, cell-based. Conditions: HCT-116, 72 h. The gist of the method: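 HCT116 cells in DMEM with 10% FBS at 37 °C, 5% CO2, seeded and treated next day with compound or DMSO. After 72 h, CellTiter-Blue reagent was added for 2 h at 37 °C and fluorescence read at 560 ex/590 em. Background came from medium-only wells, and viability was taken relative to DMSO control.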

Test [13] deals with HCT-116. Nature of the test: Inhibition of cell migration in human HCT-116 cells measured after 18 hrs by scratch wound healing assay. Conditions: dose 0.75-3 µM. It counts as functional, cell-based. In a few lines:
(§3)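 Confluent HCT116 monolayers were wounded, washed with fresh medium, and given medium with compound at set concentrations or DMSO. Live-cell imaging scanned every 2 h over 18 h, with relative wound density as the read-out. Four replicates were run.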

In test [14] the test system is HCT-116. The test is described as follows: Inhibition of cell migration in human HCT-116 cells assessed as relative wound density at 3 uM measured after 18 hrs by scratch wound healing assay (reference value: 20%). Format: functional. The arrangement: scale not given: the % may be the effect or the level left. The gist of the method:
as §3

The target in test [15] is T1, MAP2K3/Myc proto-oncogene protein (Homo sapiens). Nature of the test: Disruption of interaction between human recombinant GST-tagged MKK3/VF-tagged MYC expressed in HEK293T cells at 20 uM measured after 2 hrs by TR-FRET assay. It counts as cell-based.
Test [16] shares this target. Nature of the test: Disruption of interaction between human recombinant GST-tagged MKK3/VF-tagged MYC expressed in HEK293T cells at 50 uM incubated for 30 mins by GST pull-down assay. It counts as cell-based. In a few lines:
as §2

In test [17] the target is c-Myc/c-Max (Homo sapiens) (UniProt P01106+P61244). The test is described as follows: Disruption of interaction between human recombinant GST-tagged MAX/VF-tagged MYC expressed in HEK293T cells at 50 uM incubated for 30 mins by GST pull-down assay. It counts as cell-based. In a few lines:
as §2

For test [18], the target named is T1, MAP2K3/Myc proto-oncogene protein (Homo sapiens). Nature of the test: Disruption of interaction between human recombinant GST-tagged MKK3 expressed in HEK293T cells/MYC in human HCT116 cells incubated for 30 mins by GST pull-down assay. It counts as cell-based. Conditions: dose 2-5 µM.
The target of test [19] is T2, MAP2K3/Myc proto-oncogene protein. Nature of the test: Disruption of interaction between human recombinant GST-tagged MKK3/His-tagged MYC HLH LZ domain measured after 2 hrs by TR-FRET assay. Format: protein assay.
Test [20] has as its target T3, Dual specificity mitogen-activated protein kinase kinase 3 (Homo sapiens) (UniProt P46734).
T3 sequence (whole entry): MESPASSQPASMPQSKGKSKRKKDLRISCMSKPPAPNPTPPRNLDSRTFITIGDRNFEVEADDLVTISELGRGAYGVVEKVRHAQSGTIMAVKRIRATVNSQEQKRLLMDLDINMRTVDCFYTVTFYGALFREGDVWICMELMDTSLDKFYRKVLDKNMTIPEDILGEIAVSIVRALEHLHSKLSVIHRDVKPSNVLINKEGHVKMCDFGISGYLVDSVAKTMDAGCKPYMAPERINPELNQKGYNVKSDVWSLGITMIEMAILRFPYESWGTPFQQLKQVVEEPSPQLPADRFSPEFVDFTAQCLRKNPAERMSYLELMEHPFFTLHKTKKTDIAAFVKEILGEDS
Nature of the test: Inhibition of MKK3 in human HEK293T cells assessed as inhibition of p38 phosphorylation by western blot analysis. Format: cell-based.

Test [21] has as its target T1, MAP2K3/Myc proto-oncogene protein (Homo sapiens). The test is described as follows: Disruption of MKK3/MYC protein-protein interaction in human MDA-MB-468 cells assessed as decrease in CDK4 level at 1 to 20 uM measured by western blot assay. Conditions: dose 1-20 µM. It counts as cell-based.
Test [22] shares this target. Nature of the test: Disruption of MKK3/MYC protein-protein interaction in human MDA-MB-468 cells assessed as decrease in PDL1 level at 1 to 20 uM measured by western blot assay. Format: cell-based. As to conditions: dose 1-20 µM.
For test [23], the system named is HCT-116. Nature of the test: Inhibition of Renilla luciferase activity expressed in human HCT-116 cells assessed as decrease in luminescence at 10 uM measured after 12 hrs by luminescence assay. It counts as cell-based. In a few lines: (§4)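 Renilla luciferase luminescence was compared between cells treated with 10 µM compound and DMSO control, within the dual-luciferase MYC reporter set-up, using a 12 h compound incubation.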

For test [24], the system named is HCT-116. Nature of the test: Inhibition of cell migration in human HCT-116 cells at 0.75 to 3 uM by scratch wound healing assay. Format: functional, cell-based. As to conditions: dose 0.75-3 µM, TDE = time-dependent effect.
Test [25] concerns MDA-MB-468. The test is described as follows: Inhibition of Renilla luciferase activity expressed in human MDA-MB-468 cells assessed as decrease in luminescence at 10 uM measured after 12 hrs by luminescence assay. It counts as cell-based. In a few lines: as §4

T2 sequence (P01106 whole entry, one chain of several, the tested form may be a part): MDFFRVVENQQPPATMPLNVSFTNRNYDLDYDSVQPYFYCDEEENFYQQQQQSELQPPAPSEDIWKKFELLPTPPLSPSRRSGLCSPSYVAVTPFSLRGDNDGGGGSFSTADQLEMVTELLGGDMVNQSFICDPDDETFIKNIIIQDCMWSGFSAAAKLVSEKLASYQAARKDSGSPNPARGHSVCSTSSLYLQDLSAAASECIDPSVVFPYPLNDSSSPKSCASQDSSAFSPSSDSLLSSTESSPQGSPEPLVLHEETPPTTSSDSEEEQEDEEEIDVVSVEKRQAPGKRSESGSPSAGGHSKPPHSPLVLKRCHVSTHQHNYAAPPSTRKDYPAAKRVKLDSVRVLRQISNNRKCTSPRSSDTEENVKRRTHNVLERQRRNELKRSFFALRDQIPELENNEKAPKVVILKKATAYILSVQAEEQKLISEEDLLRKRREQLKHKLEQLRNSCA
T1 sequence (P01106 whole entry, looked up, one chain of several): as the sequence (P01106 whole entry, one chain of several, the tested form may be a part) above
Chain of c-Myc/c-Max (Homo sapiens) (P01106 whole entry): as the sequence (P01106 whole entry, one chain of several, the tested form may be a part) above
Chain of c-Myc/c-Max (Homo sapiens) (P61244 2-160 partner limits assumed): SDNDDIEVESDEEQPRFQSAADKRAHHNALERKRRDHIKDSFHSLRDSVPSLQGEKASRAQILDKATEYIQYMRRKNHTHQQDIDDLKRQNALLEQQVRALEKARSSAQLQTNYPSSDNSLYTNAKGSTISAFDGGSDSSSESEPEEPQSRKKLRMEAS
Chain of DNA (cytosine-5)-methyltransferase 1 (P26358 whole entry): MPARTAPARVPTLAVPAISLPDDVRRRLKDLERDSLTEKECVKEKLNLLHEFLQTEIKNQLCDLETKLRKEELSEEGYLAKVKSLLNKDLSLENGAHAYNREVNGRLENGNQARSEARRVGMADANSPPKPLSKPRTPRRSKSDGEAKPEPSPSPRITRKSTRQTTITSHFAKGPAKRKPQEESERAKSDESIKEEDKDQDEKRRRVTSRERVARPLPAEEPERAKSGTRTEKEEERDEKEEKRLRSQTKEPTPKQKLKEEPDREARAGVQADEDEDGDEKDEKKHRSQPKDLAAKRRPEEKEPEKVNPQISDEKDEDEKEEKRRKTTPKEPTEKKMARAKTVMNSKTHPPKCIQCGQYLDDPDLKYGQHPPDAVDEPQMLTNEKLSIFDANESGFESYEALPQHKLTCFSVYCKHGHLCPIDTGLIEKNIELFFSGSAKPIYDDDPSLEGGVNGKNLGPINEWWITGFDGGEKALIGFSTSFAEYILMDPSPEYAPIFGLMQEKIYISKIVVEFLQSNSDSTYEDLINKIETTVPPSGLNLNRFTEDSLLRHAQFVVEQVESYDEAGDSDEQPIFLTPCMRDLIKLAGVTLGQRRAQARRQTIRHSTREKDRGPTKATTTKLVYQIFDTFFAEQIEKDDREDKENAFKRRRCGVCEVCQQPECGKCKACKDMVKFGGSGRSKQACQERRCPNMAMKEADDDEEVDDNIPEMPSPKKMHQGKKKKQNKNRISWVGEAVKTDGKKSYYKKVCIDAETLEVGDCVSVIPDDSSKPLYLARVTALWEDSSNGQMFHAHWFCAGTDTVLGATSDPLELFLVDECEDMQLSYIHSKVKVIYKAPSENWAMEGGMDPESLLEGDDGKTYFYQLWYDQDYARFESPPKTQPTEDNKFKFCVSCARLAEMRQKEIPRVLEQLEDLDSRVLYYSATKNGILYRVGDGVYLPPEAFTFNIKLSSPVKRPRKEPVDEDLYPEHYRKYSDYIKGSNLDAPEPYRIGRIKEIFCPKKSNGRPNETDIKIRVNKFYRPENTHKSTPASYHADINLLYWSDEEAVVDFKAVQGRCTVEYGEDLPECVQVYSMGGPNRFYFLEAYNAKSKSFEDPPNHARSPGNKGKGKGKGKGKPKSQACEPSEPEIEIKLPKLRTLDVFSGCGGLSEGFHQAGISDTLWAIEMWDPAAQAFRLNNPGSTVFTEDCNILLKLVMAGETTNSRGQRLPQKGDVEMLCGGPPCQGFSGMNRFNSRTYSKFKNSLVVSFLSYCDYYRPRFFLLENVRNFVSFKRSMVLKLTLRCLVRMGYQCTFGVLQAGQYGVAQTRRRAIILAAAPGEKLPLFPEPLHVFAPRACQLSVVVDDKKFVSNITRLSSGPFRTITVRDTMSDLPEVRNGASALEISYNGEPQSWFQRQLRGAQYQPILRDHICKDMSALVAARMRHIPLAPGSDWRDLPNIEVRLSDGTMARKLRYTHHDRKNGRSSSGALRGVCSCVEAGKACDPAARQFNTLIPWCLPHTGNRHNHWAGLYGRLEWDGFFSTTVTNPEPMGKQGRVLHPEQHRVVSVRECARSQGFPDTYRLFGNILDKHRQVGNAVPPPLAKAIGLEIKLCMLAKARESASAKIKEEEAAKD

With `O=C(O)[C@H](Cc1c[nH]c2ccccc12)N1C(=O)c2ccccc2C1=O`, the outcome in test [1], in test [2], in test [3], in [4] and in test [5] was inactive. In [6], this compound returned an IC50 of 0.115 µM.

In the case of `Cc1cc(Nc2ccc(NC(=O)c3ccc(Nc4ccnc5ccccc45)cc3)cc2)nc(N)n1`, the half-inhibitory concentration (IC50) was 8.46 µM in test [7], 3.8 µM in [8], 3.2 µM in test [12] and 9.67 µM in test [19]. Moreover, the result in test [9] and in test [17] was inactive. The result in test [1], in test [2], in test [3], in test [10], in [16] and in test [21] was Active. Moreover, in test [22], the outcome was Active. The Activity entry in test [4] was “Dose-Dependent Effect”; in test [11] it was “Dose-Dependent Effect”; in test [14], 8%; in test [18] it was “Dose-Dependent Effect”. The inhibition entry in test [13] is “Dose-Dependent Effect”; in test [15], 37%; in test [24], “Tde”. In addition, the inhibition entry in [20], in [23] and in test [25] was “inactive” throughout.

Take `Cc1cc2c(C(C)C)c(O)c(O)c(C=O)c2c(O)c1-c1c(C)cc2c(C(C)C)c(O)c(O)c(C=O)c2c1O`: the inhibition in test [15] was 31%. In test [5], the result was inactive.

For `O=C(O)C1=CC(=C(c2ccc(O)c(C(=O)O)c2)c2ccc(O)c(C(=O)O)c2)C=CC1=O` [AURINTRICARBOXYLIC ACID], in test [7], the concentration for half-maximal inhibition (IC50) is 14.1 µM. Besides, the inhibition in test [15] worked out at 58%.

For `CC(C)c1cc(C(C)C)c(CC(=O)NS(=O)(=O)Oc2c(C(C)C)cccc2C(C)C)c(C(C)C)c1` [AVASIMIBE], the IC50 in [7] turned out to be 63.9 µM.
